RanGTP-Impb inh = inhibitors of RanGTP-importin-beta interaction, primary screen, biochemical, FRET, CFP-Ran, YFP-importin-beta, homogeneous; hit rate 1.1% among 300,000; cell-free CFP-Ran/YFP-importin-beta FRET ratio; Ran GTPase (GTP-bound) - importin-beta complex; AID 2216, 2009; inhibition, % (test concentration not listed);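 active means more than half of the replicate wells show a fall in the fluorescence ratio signal beyond about 16%, limit read from the data, passing the limit was not always enough; inconclusive means exactly half of the replicate wells pass the set limit; inactive means fewer than half of replicates pass the limit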;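 further: 0% = DMSO wells and 100% = Ran loaded with GDP instead of GTP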
Hck-Nef inh = inhibitors of Nef-activated human Hck kinase, primary screen, biochemical, Z-Lyte FRET, 384-well, Hck-YEEI | Tyrosine-protein kinase HCK (Homo sapiens), P08631 | Recombinant Hck-YEEI plus Nef, Z-Lyte FRET kinase assay | inhibition, % at 20 µM | hit rate 0.68% among 220,000 | AID 463187, 2010;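 active means Hck-Nef kinase inhibition above about 50%, limit read from the data; inactive means inhibition below that limit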;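 further: 0% = DMSO with Hck plus Nef and 100% = Hck alone without Nef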
Runt-SMMHC FRET = inhibitors of RUNX1 Runt–CBFb-SMMHC binding, primary screen, biochemical, FRET, Cerulean-Runt, Venus-CBFb-SMMHC, uHTS; Cerulean-Runt/Venus-CBFb-SMMHC FRET ratio 530/480, 1 h; inhibition, % at 20 µM; hit rate 0.74% among 220,000;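 active means mean inhibition across duplicate retests at 20 µM reaching about 50%, limit read from the data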;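 further: 0% = DMSO wells and 100% = wells with excess untagged CBFb-SMMHC; inhibitors lower the FRET ratio by blocking Runt binding to CBFb-SMMHC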
Target sequence (Q01196 whole entry, looked up): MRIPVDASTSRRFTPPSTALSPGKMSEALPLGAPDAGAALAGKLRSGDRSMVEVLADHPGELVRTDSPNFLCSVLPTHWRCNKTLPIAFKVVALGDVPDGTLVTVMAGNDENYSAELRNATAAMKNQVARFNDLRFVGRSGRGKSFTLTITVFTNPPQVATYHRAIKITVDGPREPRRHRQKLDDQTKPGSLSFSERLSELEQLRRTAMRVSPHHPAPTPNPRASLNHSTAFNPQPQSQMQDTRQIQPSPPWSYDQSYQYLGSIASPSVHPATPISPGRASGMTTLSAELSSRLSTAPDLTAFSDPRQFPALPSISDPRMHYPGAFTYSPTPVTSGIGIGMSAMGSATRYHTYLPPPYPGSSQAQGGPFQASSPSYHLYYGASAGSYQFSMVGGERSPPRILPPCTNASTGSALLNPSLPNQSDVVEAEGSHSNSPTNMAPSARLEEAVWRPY
Target sequence (Q13951 whole entry, looked up): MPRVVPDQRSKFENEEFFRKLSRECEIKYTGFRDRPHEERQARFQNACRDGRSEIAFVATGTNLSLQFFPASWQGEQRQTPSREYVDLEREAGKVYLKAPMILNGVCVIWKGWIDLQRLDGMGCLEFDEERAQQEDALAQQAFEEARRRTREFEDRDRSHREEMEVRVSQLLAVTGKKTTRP
Runt-CBFb FRET = inhibitors of RUNX1 Runt–CBFb binding, primary screen, biochemical, FRET, Cerulean-Runt, Venus-CBFb, uHTS; Runt-related transcription factor 1 (Homo sapiens) + Core-binding factor subunit beta …; Cerulean-Runt/Venus-CBFb FRET ratio 530/480, 1 h; inhibition, % at 20 µM; hit rate 0.46% among 220,000; AID 1496, 2009;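 active means inhibition over about 50% at 20 µM in the single-dose screen, limit read from the data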;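 further: 0% = DMSO wells and 100% = excess unlabeled CBFb competitor control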
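Doses: 20 µM compound in 1% DMSO | Material: Cerulean-labeled Runt domain protein | Amount: Each fluorescent fusion protein 100 nM | Schedule: Two 1 h room-temperature incubations shielded from light | Measured by: FRET fluorescence | Evaluation: Loss of energy transfer signal | Controls: Unlabeled CBFb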
YIC counter = YIC intramolecular FRET probe signal interference, dose response, counter-screen for RanGTP-importin-beta inhibitor project, biochemical, fluorescence FRET; shares compounds with RanGTP-Impb inh; Purified YIC probe, intramolecular FRET ratio YFP/CFP; IC50, µM; hit rate 40% among 1,000; AID 435026, 2010;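 active means fitted half-maximal inhibitory concentration no more than tenfold above the top dose tested; inconclusive means flat fit with 30 to 70% activity, or poor fit; inactive means half-maximal concentration beyond tenfold above the top dose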
Hck Nef conf = retest of Hck:Nef kinase inhibitor hits, confirmation, biochemical, Z-Lyte FRET, 384-well, p-Tyr peptide counterscreen; Recombinant Hck-YEEI:Nef, Z-Lyte FRET kinase assay; calls only at 10 µM; hit rate 28% among 1,300; shares compounds with Hck-Nef inh;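 active means average inhibition of at least 50%, with Z-scores no higher than 3 in both the phospho-tyrosine peptide and fluorescence counterscreens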
Active calls of the source: *; i = inactive; ? = inconclusive; / = not tested or not shown; + = active, no number. In the library only some 1.9% were active in any assay of this set; here they are far more common.

SMILES | RanGTP-Impb inh | Hck-Nef inh | Runt-SMMHC FRET | Runt-CBFb FRET | Hck Nef conf | others
O=c1[nH]c(=O)n(-c2cccc3ccccc23)c(O)c1/C=N/N1CCCCCC1 | 22* | 14 | 0 | 0 | / | YIC counter=>50
O=C1NC(=O)N(CCc2ccc(F)cc2)C(=O)/C1=C/c1cccs1 | ? | 149* | 19 | / | +
NC(N)=N/N=C/c1ccc(N(c2ccccc2)c2ccccc2)cc1 | 23* | / | / | / | / | YIC counter=>50
Nc1cc2nc3ccccc3nc2cc1N | -2 | 57* | -372 | 18 | i
Cn1c(O)c(C=NCCN2CCNCC2)c(=O)[nH]c1=O | 3 | 19 | -8 | 2 | /
COc1ccc(/C=C2/C(=O)N(Cc3ccco3)C(=O)N(C(C)C)C2=O)cc1 | / | 95* | 0 | 17 | i
O=C1NC(=O)N(Cc2ccccc2)C(=O)/C1=C\C=C\c1ccco1 | ? | 59* | 13 | 14 | i
CCOc1cc2c(cc1OCC)-n1cccc1C(c1ccccc1F)NC2 (configuration not stated) | -1 | / | / | / | /
CCc1nnc(NS(=O)(=O)c2ccc(N=Cc3c(O)n(-c4ccc(Cl)cc4)c(=O)[nH]c3=O)cc2)s1 | -1 | 56* | -56 | -10 | i
COc1ccc(CCn2c(O)c(/C=N/NC(=O)c3ccncc3)c(=O)[nH]c2=O)cc1OC | 1 | 17 | 20 | 8 | /
CN(C)c1ccc(/C=C2/C(=O)NC(=O)N(Cc3ccco3)C2=O)cc1 | 0 | 1 | 16 | 38 | /
Cc1ccc(-n2c(O)c(/C=N/N3CCCCCC3)c(=O)[nH]c2=O)cc1C | 22* | -7 | 2 | 2 | / | YIC counter=>50
Cc1cc(N2CCCC2)ccc1C=C(C#N)C#N | 0 | 12 | -162 | -86 | /
O=C1NC(=O)N(Cc2ccco2)C(=O)/C1=C/c1ccc(-c2cccc([N+](=O)[O-])c2)o1 | / | 52* | 32 | 35 | +
O=c1[nH]c(O)c(/C=C2/C=CC(c3cc(Cl)ccc3Cl)=N2)c(=O)[nH]1 | 38* | 29 | 80* | 115* | / | YIC counter=4*
CC(=O)N(C)CC#CCN1CCCC(CO)C1 (configuration not stated) | 5 | / | / | / | /
O=C(c1ccc(N2CC3CC(C2)c2cccc(=O)n2C3)c([N+](=O)[O-])c1)N1CCCC1 (configuration not stated) | 8 | 20 | -3 | 1 | /
Cc1cc(/C=C2\C(=O)NC(=O)N(Cc3ccco3)C2=O)c(C)n1-c1ccc(C(=O)O)cc1 | 5 | 50* | -13 | -5 | i
Nc1ccc(C2(c3ccc(N)cc3)CN3CCC2CC3)cc1 | 49* | 1 | -2 | 0 | / | YIC counter=>50
COc1cccc(CNC(=O)CCC(=O)N2C[C@H]3C[C@H](C2)c2cccc(=O)n2C3)c1OC | 5 | / | / | / | /
CC(C)n1cc(C(=O)N(CC(=O)NC(C)(C)C)Cc2ccccc2)cn1 | 2 | 6 | 4 | 2 | /
CN1C(=O)/C(=C/C=C/c2ccco2)C(=O)NC1=S | -5 | 54* | 8 | 18 | i
CN1C(=O)C(=Cc2cn(CC#N)c3ccccc23)C(=O)N(C)C1=O | -1 | / | / | / | /
Cc1ccc2c(c1)=NC(=O)/C(=C/c1c(O)[nH]c(=O)[nH]c1=O)C=2 | -3 | 65* | -2 | 26 | +
CCCC(=O)NC(Oc1ccccc1Cl)C(Cl)(Cl)Cl (configuration not stated) | 1 | 1 | 3 | -3 | /
SMILES | RanGTP-Impb inh | Hck-Nef inh | Runt-SMMHC FRET | Runt-CBFb FRET | Hck Nef conf | others
O=C(Cn1cc(C=C2C(=O)NC(=O)NC2=O)c2ccccc21)NCC1CCCO1 (configuration not stated) | 5 | / | / | / | /
O=C1NC(=O)C(=Cc2coc3ccc(O)cc3c2=O)C(=O)N1 | -2 | 78* | -9 | 7 | +
NC(=O)c1cn(C2OC(CO)C(O)C2O)c2ncnc(N)c12 (configuration not stated) | 2 | 54* | 1 | -2 | /
O=C(COc1ccccc1)N1CCN(CC2CC=CCC2)CC1 (configuration not stated) | 1 | / | / | / | /
COC(=O)C1=C(c2cc3ccccc3s2)C[C@@H]2CC[C@H]1N2C(=O)NCCCOC(C)C | 0 | / | / | / | /
CNS(=O)(=O)c1ccc(N=Cc2c(O)n(-c3ccc(C)cc3)c(=O)[nH]c2=O)cc1 | 1 | 17 | -1 | -1 | /
CCCCCCN=C(C)c1c(O)n(Cc2ccccc2)c(=O)[nH]c1=O | -1 | -1 | 0 | -4 | /
Cc1ccc(/C=C2/C(=O)NC(=O)N(CCc3ccc(F)cc3)C2=O)o1 | 5 | 16 | 2 | 5 | /
C=CCNC(=O)c1c(N)n(CCN2CCOCC2)c2nc3ccccc3nc12 | 80* | 50* | 44 | 81* | /
CCCCCCn1c(N)c(C(=O)NCCN2CCOCC2)c2nc3ccccc3nc21 | 70* | 65* | 62* | 28 | i
Nc1ncnc2c1ccn2[C@@H]1O[C@H](CO)[C@@H](O)[C@H]1O | 4 | / | / | / | /
O=c1oc2ccccc2c(O)c1C(c1ccc([N+](=O)[O-])cc1)c1c(O)c2ccccc2oc1=O | -2 | 73* | 10 | 16 | +
COc1ccc(OC)c(N2C(=O)/C(=C/c3ccco3)C(=O)NC2=S)c1 | 3 | / | / | / | /
COc1ccc(N2C(=O)/C(=C/C=C/c3ccccc3[N+](=O)[O-])C(=O)NC2=S)cc1 | -2 | 63* | -6 | 12 | +
CCOP(=O)(OCC)C(C)(C)NC(=O)C(Cl)(Cl)Cl | 85* | -3 | 0 | 0 | /
CN1C(=O)C(=Cc2coc3ccccc3c2=O)C(=O)N(C)C1=O | -2 | 81* | -1 | 0 | +
COCCNC(=O)c1c(N)n(CCC(C)C)c2nc3ccccc3nc12 | 82* | 64* | 59* | 43 | i
CCOP(=O)(OCC)C(NC(=O)CC(C)C)C(Cl)(Cl)Cl (configuration not stated) | 2 | 17 | -1 | 1 | /
Cc1cc(/C=C2\C(=O)NC(=O)N(Cc3ccco3)C2=O)c(C)n1-c1ccc(O)cc1 | -2 | 24 | 3 | 33 | /
O=C1NC(=O)C(=Cc2ccc(OCCOc3ccc([N+](=O)[O-])cc3)cc2)C(=O)N1 | 1 | 63* | -4 | 6 | i
O=c1c2ccccc2[se]n1-c1ccccc1 | -3 | 102* | 39 | -3 | +
CC1=C(C/C(C)=C/c2ccccc2)/C(=C/CO)[C@H](O)[C@](C)(O)C12CC2 | -2 | / | / | / | /

Screening results (PubChem BioAssay)
